Measured values: ChEMBL document CHEMBL2390931, “Synthesis and antifungal activity of some s-mercaptotriazolobenzothiazolyl amino acid derivatives” (2013)
Values after ≈ are worked out from the molar mass of the structure shown. Active and inactive are the calls of the source. The rule behind the calls is not given here.

What was measured:
Type in all cases: functional
[1] = tested on: Aspergillus flavus; assay: Antifungal activity against Aspergillus flavus at 300 ppm
Procedure, shortened: (§1)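 Agar well diffusion against clinical isolates (A. flavus mold; C. albicans yeast); standardized spore suspension 10⁴ CFU/mL. Compounds dissolved in DMSO as a parent stock, diluted to test levels (100, 300, 500, 1000 ppm).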

[2] = tested on: Candida albicans; assay: Antifungal activity against Candida albicans at 100 ppm; settings: read-out: DIZ; procedure, shortened: as §1
[3] = tested on: Candida albicans; assay: Antifungal activity against Candida albicans at 500 ppm; settings: read-out: DIZ; procedure, shortened: as §1
[4] = tested on: Aspergillus flavus; assay: Antifungal activity against Aspergillus flavus up to 24 hrs
Procedure, shortened: (§2)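 MFC in tubes of standardized spore suspension (10⁴ CFU/mL) of clinical isolates, each dosed with compound at increasing concentrations starting from the MIC. Controls: solvent at its highest level, and fluconazole. CFU counted and viability checked at intervals over 0–24 h. MFC is the lowest concentration killing about 99% of viable CFU.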

[5] = tested on: Candida albicans; assay: Antifungal activity against Candida albicans at 300 ppm; settings: read-out: DIZ; procedure, shortened: as §1
[6] = tested on: Aspergillus flavus; assay: Antifungal activity against Aspergillus flavus at 100 ppm
Procedure, shortened: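 Clinical isolate of A. flavus (mold) tested by agar diffusion, well technique, using a standardized spore suspension of 10⁴ CFU/mL. Compounds were dissolved in dimethylsulphoxide and diluted from a parent stock.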

[7] = tested on: Aspergillus flavus; assay: Antifungal activity against Aspergillus flavus at 500 ppm; procedure, shortened: as §1
[8] = tested on: Candida albicans; assay: Antifungal activity against Candida albicans by agar diffusion technique
Procedure, shortened: (§3)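 Clinical isolates (A. flavus mold; C. albicans yeast), spore suspension standardized at 10⁴ CFU/mL. DMSO stocks diluted to a concentration series. Approximate MIC by agar diffusion (well technique), taken as the concentration giving minimal inhibition around the well.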

[9] = tested on: Candida albicans; assay: Antifungal activity against Candida albicans up to 24 hrs; procedure, shortened: as §2
[10] = tested on: Candida albicans; assay: Antifungal activity against Candida albicans at 1000 ppm; settings: read-out: DIZ; procedure, shortened: as §1
[11] = tested on: Aspergillus flavus; assay: Antifungal activity against Aspergillus flavus by agar diffusion technique; procedure, shortened: as §3
[12] = tested on: Aspergillus flavus; assay: Antifungal activity against Aspergillus flavus at 1000 ppm; settings: read-out: DIZ; procedure, shortened: as §1

Structure (SMILES): COC(=O)[C@H](Cc1ccc(O)cc1)NC(=O)CSc1nnc2sc3ccccc3n12
- diameter of the inhibition zone (DIZ) [1]: inactive
- zone of inhibition at 100 ppm [2]: < 10 mm
- zone of inhibition at 500 ppm [3]: > 16 mm
- MFC [4]: inactive
- zone of inhibition at 300 ppm [5]: < 10 mm
- diameter of the inhibition zone (DIZ) [6]: inactive
- diameter of the inhibition zone (DIZ) [7]: inactive
- MIC [8]: 100 µg/mL (≈ 226 µM)
- MFC [9]: inactive
- zone of inhibition at 1000 ppm [10]: > 16 mm
- MIC [11]: 1000 µg/mL (≈ 2260 µM)
- zone of inhibition at 1000 ppm [12]: < 10 mm

Structure (SMILES): Sc1nc2ccccc2s1 [2-MERCAPTOBENZOTHIAZOLE]
- diameter of the inhibition zone (DIZ) [1]: inactive
- zone of inhibition at 100 ppm [2]: < 10 mm
- zone of inhibition at 500 ppm [3]: 10 mm
- MFC [4]: inactive
- zone of inhibition at 300 ppm [5]: < 10 mm
- diameter of the inhibition zone (DIZ) [6]: inactive
- zone of inhibition at 500 ppm ([7]; read-out: DIZ): < 10 mm
- MIC [8]: 100 µg/mL (≈ 598 µM)
- MFC [9]: 500 µg/mL (≈ 2990 µM)
- zone of inhibition at 1000 ppm [10]: > 16 mm
- MIC [11]: 500 µg/mL (≈ 2990 µM)
- zone of inhibition at 1000 ppm [12]: 10 mm
